Experimental data as given in ChEMBL document CHEMBL1136075, “Synthesis of the novel liqustrazine derivatives and Their protective effect on injured vascular endothelial cell damaged by hydrogen peroxide” (2003).
The source made the active and inactive calls. The calls are words filed in the database; no cut-off is given here.

tested on: HUVEC; test: Maximum stimulation of proliferation rate of human umbilical vascular endothelial cells (HUVECs) by the compound at a concentration of 0.1-1.5 mM; NA is not active; format: functional, cell-based
Outline: (§1)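 Cultured human umbilical vein endothelial cells (normal, uninjured) exposed to compound over 0.1–1.5 mmol L⁻¹; viability by MTT, absorbance at 570 nm. Proliferation rate P(%) = (A − A0)/A0, with A0 the vehicle-treated control wells. The maximum P over the concentrations tested is reported. Mean ± SEM, n=6 wells.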

With `Cc1nc(C)c(COC(=O)c2ccc(Br)cc2)nc1C` the Pmax was “inactive”.
With `Cc1nc(C)c(COC(=O)c2ccc(Br)cc2Br)nc1C` the Pmax was “inactive”.

tested on: HUVEC; test: Maximum stimulation of proliferation rate of human umbilical vascular endothelial cells (HUVECs) by the compound at a concentration of 0.1 mM; format: functional; outline: as §1

Going from `Cc1nc(C)c(COC(=O)c2cccc(Cl)c2)nc1C` to `Cc1nc(C)c(COC(=O)c2ccc(Cl)cc2)nc1C`, the Pmax rises from 59.32% to 82.55%.

Going from `COc1ccc(C(=O)OCc2nc(C)c(C)nc2C)cc1OC` to `COc1cc(C(=O)OCc2nc(C)c(C)nc2C)cc(OC)c1OC`, the Pmax falls from 52.95% to 45.8%.

Compared with `CC(=O)Oc1ccccc1C(=O)OCc1nc(C)c(C)nc1C`, `COc1ccccc1C(=O)OCc1nc(C)c(C)nc1C` is higher in Pmax: 70.88% for the first, 71.95% for the second.

First: Cc1nc(C)c(COC(=O)Cc2ccccc2)nc1C
Second: Cc1nc(C)c(COC(=O)CCc2ccccc2)nc1C
The Pmax of the first is lower: 76.11% for the first, 80.54% for the second.

Compared with `COc1ccc(C(=O)OCc2nc(C)c(C)nc2C)cc1`, `COc1ccc(/C=C/C(=O)OCc2nc(C)c(C)nc2C)cc1` is higher in Pmax: 66.04% for the first, 75.45% for the second.

Compared with `COc1cc(/C=C/C(=O)OCc2nc(C)c(C)nc2C)ccc1O`, `COc1ccc(/C=C/C(=O)OCc2nc(C)c(C)nc2C)c(OC)c1` is lower in Pmax: 83.87% for the first, 70.16% for the second.

Going from `Cc1nc(C)c(COC(=O)c2cccnc2)nc1C` to `Cc1nc(C)c(COC(=O)C(C)(C)Oc2ccc(Cl)cc2)nc1C`, the Pmax falls from 88.57% to 87.85%.

tested on: HUVEC; test: Maximum stimulation of proliferation rate of human umbilical vascular endothelial cells (HUVECs) by the compound at a concentration of 1.5 mM; format: functional; outline: as §1

Work on `Cc1nc(C)c(COC(=O)c2ccccc2I)nc1C` yielded a Pmax of 61.36%.

tested on: HUVEC; test: Maximum stimulation of proliferation rate of human umbilical vascular endothelial cells (HUVECs) by the compound at a concentration of 0.6 mM; format: functional; outline: as §1

First: Cc1nc(C)c(C)nc1C [LIGUSTRAZINE]
Second: Cc1nc(C)c(CO)nc1C
The Pmax of the first is lower: 20.66% for the first, 28.03% for the second.

First: Cc1nc(C)c(COC(=O)c2ccccc2Cl)nc1C
Second: Cc1nc(C)c(COC(=O)c2ccccc2)nc1C
The Pmax of the first is lower: 32.1% for the first, 37% for the second.

Going from `Cc1nc(C)c(COC(=O)/C=C/c2ccccc2)nc1C` to `Cc1nc(C)c(COC(=O)c2ccco2)nc1C`, the Pmax falls from 77.32% to 69.39%.
